Results on 23 compounds are retold here after ChEMBL document CHEMBL2021917, “Isoquinoline derivatives as potent CRTH2 receptor antagonists: synthesis and SAR” (Bioorg Med Chem Lett, 2012).

In assay [1] the target is T1, Prostaglandin D2 receptor 2 (Homo sapiens, UniProt Q9Y5Y4).
T1 sequence (Q9Y5Y4 whole entry): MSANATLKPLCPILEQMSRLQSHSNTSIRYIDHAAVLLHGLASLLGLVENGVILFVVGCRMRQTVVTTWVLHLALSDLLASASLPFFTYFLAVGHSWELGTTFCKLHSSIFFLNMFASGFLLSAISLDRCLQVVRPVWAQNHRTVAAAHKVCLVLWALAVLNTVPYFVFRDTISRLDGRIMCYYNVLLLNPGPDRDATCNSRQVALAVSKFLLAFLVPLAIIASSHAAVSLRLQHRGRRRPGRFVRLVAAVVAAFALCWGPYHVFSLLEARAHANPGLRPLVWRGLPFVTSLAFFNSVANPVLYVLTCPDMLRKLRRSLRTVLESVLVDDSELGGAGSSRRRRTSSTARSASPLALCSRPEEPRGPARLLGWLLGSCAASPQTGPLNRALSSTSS
Nature of the assay: Displacement of 3H-PGD2 from human CRTH2 receptor expressed in CHO cells. The class given is cell-based. Summed up:
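Radioligand binding with ³H-PGD₂ on CHO cells stably transfected with human CRTH2. IC50 taken from full 10-point, half-log concentration–response curves, as means of at least two independent experiments.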
A general note: In a radioligand displacement assay an active substance lowers the binding of a labelled ligand.

Assay [2] concerns the target T1, Prostaglandin D2 receptor 2. Nature of the assay: Antagonist activity at human CRTH2 receptor expressed in human KB8 cells assessed as inhibition of PGD2-induced increase in intracellular Ca2+ concentration. In kind it is functional, cell-based. The essentials:
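Cells then washed and resuspended in HBSS with 10 mM HEPES pH 7.3 and 1 mM CaCl2 at 2 × 10⁵ cells/100 µl. PGD2-driven Ca²⁺ flux measured.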

Assay [3] addresses T2, Prostaglandin G/H synthase 2 (Homo sapiens, UniProt P35354).
T2 sequence (P35354 whole entry): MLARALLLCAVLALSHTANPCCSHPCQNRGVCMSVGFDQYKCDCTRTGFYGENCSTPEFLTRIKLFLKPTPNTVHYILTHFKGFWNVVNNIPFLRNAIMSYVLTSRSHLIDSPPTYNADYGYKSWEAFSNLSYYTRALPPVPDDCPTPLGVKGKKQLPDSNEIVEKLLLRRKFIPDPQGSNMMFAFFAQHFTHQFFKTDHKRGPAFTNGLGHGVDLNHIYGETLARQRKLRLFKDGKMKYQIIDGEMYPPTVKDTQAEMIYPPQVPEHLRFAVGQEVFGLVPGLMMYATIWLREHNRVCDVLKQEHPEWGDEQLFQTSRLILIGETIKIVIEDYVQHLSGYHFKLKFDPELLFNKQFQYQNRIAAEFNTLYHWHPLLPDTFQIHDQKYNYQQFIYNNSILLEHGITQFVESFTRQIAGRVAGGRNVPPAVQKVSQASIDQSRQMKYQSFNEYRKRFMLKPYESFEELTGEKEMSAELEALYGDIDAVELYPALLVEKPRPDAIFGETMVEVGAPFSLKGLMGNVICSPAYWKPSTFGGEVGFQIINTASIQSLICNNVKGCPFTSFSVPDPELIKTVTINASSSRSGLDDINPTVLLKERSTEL
The assay can be described thus: Inhibition of COX-2. The essentials:
(§1)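 Enzyme inhibition assays for COX-1 and COX-2 run by a contract profiling service following the provider's procedures.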

For assay [4], the target named is T3, Prostaglandin D2 receptor (Homo sapiens, UniProt Q13258).
T3 sequence (Q13258 whole entry): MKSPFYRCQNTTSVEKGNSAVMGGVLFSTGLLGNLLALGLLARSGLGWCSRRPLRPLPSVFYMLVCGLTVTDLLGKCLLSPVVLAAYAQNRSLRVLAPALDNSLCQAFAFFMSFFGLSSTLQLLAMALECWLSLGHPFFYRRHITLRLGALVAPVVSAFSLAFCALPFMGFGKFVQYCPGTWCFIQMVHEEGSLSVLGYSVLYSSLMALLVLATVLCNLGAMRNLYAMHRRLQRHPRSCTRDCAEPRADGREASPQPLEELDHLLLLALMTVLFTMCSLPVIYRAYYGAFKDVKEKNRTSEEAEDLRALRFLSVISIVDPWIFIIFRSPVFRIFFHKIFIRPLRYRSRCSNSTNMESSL
Nature of the assay: Inhibition of DP1 prostanoid receptor. The essentials: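 DP1 binding assay run by a contract profiling service following the provider's procedures.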

Assay [5] addresses Prostaglandin G/H synthase 1 (Homo sapiens, UniProt P23219). The assay can be described thus: Inhibition of COX-1. Summed up:
as §1

Prostaglandin G/H synthase 1, sequence (P23219 whole entry): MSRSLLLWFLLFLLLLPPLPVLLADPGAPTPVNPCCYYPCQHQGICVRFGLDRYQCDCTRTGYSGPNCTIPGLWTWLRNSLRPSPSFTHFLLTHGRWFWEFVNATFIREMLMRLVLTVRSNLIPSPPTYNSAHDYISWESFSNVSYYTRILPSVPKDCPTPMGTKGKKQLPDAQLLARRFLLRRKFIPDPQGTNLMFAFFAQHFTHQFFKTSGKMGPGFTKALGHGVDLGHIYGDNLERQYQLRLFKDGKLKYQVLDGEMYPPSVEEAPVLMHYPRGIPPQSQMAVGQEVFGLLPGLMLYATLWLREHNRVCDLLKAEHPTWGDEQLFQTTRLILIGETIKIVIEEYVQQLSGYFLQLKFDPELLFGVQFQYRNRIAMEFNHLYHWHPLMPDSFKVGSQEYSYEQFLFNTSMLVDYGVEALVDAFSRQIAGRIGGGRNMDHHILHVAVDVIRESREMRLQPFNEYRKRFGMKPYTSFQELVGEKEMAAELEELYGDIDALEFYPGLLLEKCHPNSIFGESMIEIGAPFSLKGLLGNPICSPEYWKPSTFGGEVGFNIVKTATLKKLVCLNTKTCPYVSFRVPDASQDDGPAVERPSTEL

`CC(=O)Nc1ccc(C(=O)c2ncc(CC(=O)O)c3ccccc23)cc1`: the IC50 in assay [1] came to 0.33 µM. Turning to `O=C(O)Cc1cnc(C(=O)c2ccc(NC(=O)c3ccccc3)cc2)c2ccccc12`, the IC50 in assay [2] stood at 0.042 µM; in assay [1], 0.0079 µM.

For `O=C(O)Cc1cnc(C(=O)c2ccc(NC(=O)C3CCCCC3)cc2)c2ccccc12`, the IC50 in assay [1] worked out at 0.014 µM. Consider `O=C(O)Cc1cnc(C(=O)c2ccc(NC(=O)c3ccc4ccccc4c3)cc2)c2ccccc12`, for which, in assay [1], the IC50 was 0.004 µM. `O=C(O)Cc1cnc(C(=O)c2ccc(NC(=O)c3cc4ccccc4[nH]3)cc2)c2ccccc12` displayed an IC50 in assay [1] of 0.0032 µM. Same read-out and setting: the result for `O=C(O)Cc1cnc(C(=O)c2ccc(NC(=O)c3ccncc3)cc2)c2ccccc12` reads 0.083 µM.

Turning to `O=C(O)Cc1cnc(C(=O)c2ccc(NC(=O)c3ncccn3)cc2)c2ccccc12`, the IC50 amounted to 0.55 µM in assay [2] and 0.29 µM in assay [1].

In the case of `O=C(O)Cc1cnc(C(=O)c2ccc(NC(=O)c3cccc(Cl)c3)cc2)c2ccccc12`, in assay [1], the IC50 came to 0.0032 µM. Consider `O=C(O)Cc1cnc(C(=O)c2ccc(NC(=O)c3ccc(Cl)cc3)cc2)c2ccccc12`, for which the IC50 in assay [1] was determined as 0.0034 µM. Regarding `O=C(O)Cc1cnc(C(=O)c2ccc(NC(=O)c3ccccc3Cl)cc2)c2ccccc12`, the IC50 in assay [1] was determined as 0.045 µM.

Consider `O=C(O)Cc1cnc(C(=O)c2ccc(NC(=O)c3ccc(C(F)(F)F)cc3)cc2)c2ccccc12`, for which the IC50 in assay [2] was 0.015 µM; in assay [1], 0.0049 µM.

As for `COc1ccc(C(=O)Nc2ccc(C(=O)c3ncc(CC(=O)O)c4ccccc34)cc2)cc1`, the IC50 in assay [1] turned out to be 0.0073 µM. As to `O=C(O)Cc1cnc(C(=O)c2ccc(NC(=O)c3ccc(Cl)c(Cl)c3)cc2)c2ccccc12`, the IC50 was above 10 µM in assay [3], above 1 µM in assay [4], 0.019 µM in assay [1] and above 10 µM in assay [5]. `O=C(O)Cc1cnc(C(=O)c2ccc(NC(=O)CCc3ccc(Cl)c(Cl)c3)cc2)c2ccccc12` registered an IC50 in assay [1] of 0.013 µM. For `O=C(O)Cc1cnc(C(=O)c2ccc(NC(=O)/C=C/c3ccc(Cl)c(Cl)c3)cc2)c2ccccc12`, the figures for the IC50 in assay [2] and in assay [1] were 0.017 µM and 0.004 µM, respectively. As to `CN(C(=O)c1ccc(Cl)c(Cl)c1)c1ccc(C(=O)c2ncc(CC(=O)O)c3ccccc23)cc1`, the IC50 in assay [1] came to 0.21 µM. Compound `O=C(O)Cc1cnc(C(=O)c2ccc(NCc3ccc(Cl)c(Cl)c3)cc2)c2ccccc12` yielded an IC50 in assay [1] of 0.0061 µM. The same measure, in the same setting: the result for `O=C(O)Cc1cnc(C(=O)c2ccc(NS(=O)(=O)c3ccc(Cl)c(Cl)c3)cc2)c2ccccc12` reads 0.34 µM. On to `O=C(O)Cc1cnc(C(=O)c2ccc(OCc3ccc(Cl)c(Cl)c3)cc2)c2ccccc12`, for which the IC50 was determined as 0.18 µM in assay [2] and 0.038 µM in assay [1].

In assay [1], `O=C(O)Cc1cnc(C(=O)c2ccc(C(=O)Nc3ccc(Cl)c(Cl)c3)cc2)c2ccccc12` returned an IC50 of 0.01 µM. As for `O=C(O)Cc1cnc(C(=O)c2ccc(C(=O)NCCc3ccc(Cl)cc3)cc2)c2ccccc12`, in assay [1], the concentration for half-maximal inhibition (IC50) came to 0.0078 µM. For `CC(C)(C(=O)O)c1cnc(C(=O)c2ccc(C(=O)NCCc3ccc(Cl)cc3)cc2)c2ccccc12`, the IC50 in assay [1] is 0.2 µM. On the same count and under the same terms, the value for `O=C(O)COc1cnc(C(=O)c2ccc(C(=O)NCCc3ccc(Cl)cc3)cc2)c2ccccc12` was 0.025 µM.

Broadly, the IC50 is the concentration that gives 50% inhibition.
